# Measured values pooled from the literature.
# Compare with care: the assays were run in different laboratories.
# Target: Hormonally up-regulated neu tumor-associated kinase (HUNK, Homo sapiens, UniProt P57058)
# Residues used in one study (P57058 1-714): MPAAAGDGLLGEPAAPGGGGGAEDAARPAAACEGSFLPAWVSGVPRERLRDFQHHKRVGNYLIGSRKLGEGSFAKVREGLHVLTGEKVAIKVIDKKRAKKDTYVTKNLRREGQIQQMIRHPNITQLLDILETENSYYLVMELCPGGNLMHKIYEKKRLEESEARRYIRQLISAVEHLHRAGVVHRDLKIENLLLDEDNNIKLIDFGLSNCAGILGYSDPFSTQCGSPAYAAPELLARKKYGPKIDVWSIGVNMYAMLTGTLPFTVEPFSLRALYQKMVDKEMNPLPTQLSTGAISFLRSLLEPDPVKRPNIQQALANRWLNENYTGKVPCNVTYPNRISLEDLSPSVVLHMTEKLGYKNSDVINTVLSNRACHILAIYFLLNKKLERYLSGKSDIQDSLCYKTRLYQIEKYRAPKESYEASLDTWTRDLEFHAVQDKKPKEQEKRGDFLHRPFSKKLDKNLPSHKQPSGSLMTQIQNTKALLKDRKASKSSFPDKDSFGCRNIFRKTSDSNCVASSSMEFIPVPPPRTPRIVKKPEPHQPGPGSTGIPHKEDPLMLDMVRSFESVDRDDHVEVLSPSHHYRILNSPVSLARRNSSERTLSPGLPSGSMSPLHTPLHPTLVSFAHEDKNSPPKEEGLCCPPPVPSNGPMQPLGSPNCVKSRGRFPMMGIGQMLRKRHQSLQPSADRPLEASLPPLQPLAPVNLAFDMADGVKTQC
Compound,effect on,method,tested at,remaining binding [%]
CC1=C(C#N)[C@@H](c2ccc3[nH]nc(C)c3c2)C(C#N)=C(c2ccc(Cl)cc2)N1,cell-free assay,competition with immobilised ligand,1 µM,81.4
CC1CCCN1c1nccc(-c2cnn3ncccc23)n1 (stereo not shown),binding,,1 µM,100
COc1cnc(Nc2cccc(S(N)(=O)=O)c2)nc1N1CCN(c2ccccc2)CC1,binding,competition with immobilised ligand,1 µM,74
O=C(NC[C@@H]1[C@H]2CN(C(=O)OCc3cc(C(F)(F)F)cc(C(F)(F)F)c3)C[C@@H]12)c1ccc2[nH]nnc2c1,cell-free assay,competition with immobilised ligand,1 µM,100
c1cncc(-c2cccc(Nc3nccc(NC4CCCCC4)n3)c2)c1,binding,competition with immobilised ligand,10 µM,100
Cc1nc(N2CC[C@@H](O)C2)ncc1-c1cc(C(F)(F)F)cc2[nH]ncc12,binding,competition with immobilised ligand,1 µM,100
C[C@@H]1CCN(c2nccc(-c3cnn4ncccc34)n2)C1,binding,,1 µM,100
O=C(NCC1CCOCC1)c1n[nH]cc1NC(=O)c1c(F)cccc1F,binding,competition with immobilised ligand,1 µM,100
COc1ccnn2ncc(-c3ccnc(N(C)C)n3)c12,binding,,1 µM,100
CCC(=O)N[C@H]1CC[C@@H](C(=O)N(C)c2ccc(-c3nc4ccccc4o3)cc2)C1,cell-free assay,competition with immobilised ligand,1 µM,100
O=C(NCCCN1CCOCC1)c1ccc(Nc2nccc(-c3cc4ccccc4s3)n2)cc1,binding,competition with immobilised ligand,1 µM,100
C[C@@H](c1ccc(-n2cnc3c(N)ncnc32)cc1)N1CCc2nn(C)c(Cc3ccccc3)c2C1=O,binding,competition with immobilised ligand,0.1 µM,79
O=C(NCCCN1CCOCC1)c1ccc(Nc2ncc(Cl)c(-c3ccc(Cl)s3)n2)cc1,binding,competition with immobilised ligand,1 µM,100
CN(C)c1nccc(-c2cnc3ncccn23)n1,binding,,1 µM,83
CN(c1ccnc(CNc2nc(Nc3ccc4c(c3)CC(=O)N4)ncc2C(F)(F)F)n1)S(C)(=O)=O,cell-free assay,competition with immobilised ligand,1 µM,100
Nc1ncc2c(n1)-c1c([nH]c3ccc(C#CC4CC4)cc13)CCCC2,binding,competition with immobilised ligand,1 µM,97
N[C@H]1CCN(c2nccc(-c3cnn4ncccc34)n2)C1,binding,,1 µM,82
CCN1CCN(Cc2ccc(C(=O)Nc3ccc(C)c(Oc4ccc5c(c4)CC(=O)N5)c3)cc2C(F)(F)F)CC1,binding,competition with immobilised ligand,1 µM,100
CN([C@@H]1CCc2c(CC(=O)O)c3ccccc3n2C1)S(=O)(=O)c1ccc(F)cc1,cell-free assay,competition with immobilised ligand,1 µM,99
O=C(c1ccc(Nc2nccc(-c3cc4ccccc4s3)n2)cc1)N1CCC(N2CCCC2)CC1,binding,competition with immobilised ligand,1 µM,100
Cc1cnn2ncc(-c3ccnc(N(C)C)n3)c2c1,binding,,1 µM,100
COc1cc(-c2cn(C3CCc4ccccc4N(CC(F)(F)F)C3=O)nn2)ccc1-n1ccc(C)n1 (stereo not shown),cell-free assay,competition with immobilised ligand,1 µM,100
